Hits are enriched below; roughly 1.9% of the tested compounds scored in any of these assays.
CHRM4 antagonist = blocks acetylcholine activation of human M4 receptor | P08173 | CHO-hM4 cells, ACh EC80, Fluo-8 calcium fluorescence | inhibition, % at 3 µM | 360,000 tested, 0.73% active | AID 624125;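 active = inhibition above its plate's cutoff, the mean inhibition of sample wells plus 3 SD, cut at about 27% in these data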;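 also: 0% = acetylcholine EC80 with DMSO and 100% = DMSO without agonist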
CHRM5 antagonist = antagonists of human muscarinic M5 receptor (CHRM5) | CHO-hM5 cells, Fluo-8 calcium fluorescence, ACh EC80 | inhibition, % at 3 µM | 360,000 tested, 0.59% active;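 active = inhibition above a per-plate cutoff, the mean of that plate's test compounds plus 3 SD, cut at about 27% in these data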;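 also: 0% = acetylcholine EC80 with DMSO and 100% = DMSO without agonist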
Target sequence (P08912 whole entry, looked up): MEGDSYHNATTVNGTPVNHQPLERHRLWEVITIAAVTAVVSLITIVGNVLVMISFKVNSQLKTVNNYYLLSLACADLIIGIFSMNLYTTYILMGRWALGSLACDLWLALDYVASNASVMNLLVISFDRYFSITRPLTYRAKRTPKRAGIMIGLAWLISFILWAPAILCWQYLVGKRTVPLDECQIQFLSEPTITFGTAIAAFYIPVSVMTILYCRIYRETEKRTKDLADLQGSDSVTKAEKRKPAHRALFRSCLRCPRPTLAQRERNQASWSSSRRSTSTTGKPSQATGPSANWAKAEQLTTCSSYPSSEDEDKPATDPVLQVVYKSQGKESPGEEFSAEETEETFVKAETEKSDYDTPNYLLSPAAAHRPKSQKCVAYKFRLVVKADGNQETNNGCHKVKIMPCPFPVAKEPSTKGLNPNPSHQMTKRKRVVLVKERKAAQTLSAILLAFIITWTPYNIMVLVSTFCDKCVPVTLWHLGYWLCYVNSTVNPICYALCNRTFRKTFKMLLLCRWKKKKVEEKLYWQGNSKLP
CHRM5 agonist = agonists of human muscarinic M5 receptor (CHRM5) | CHO-K1 hM5 cells, Fluo-8 calcium fluorescence; 0% DMSO wells, 100% maximal acetylcholine response | activation, % at 3 µM | 360,000 tested, 0.19% active | AID 624037;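 active = activation above the run's mean over test compounds plus 3 SD, cut at about 23% in these data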;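 also: signal is peak over basal fluorescence ratio across the kinetic read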
CHRM4 PAM = potentiates acetylcholine response at human M4 receptor; P08173; CHO-K1 hM4/Gqi5, Fluo-8 calcium fluorescence, ACh EC20; 0% = ACh EC20, 100% = maximal ACh; activation, % at 3 µM; 360,000 tested, 0.4% active; AID 624126;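 active = activation above its plate's cutoff, the mean activation of sample wells plus 3 SD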
CHRM5 PAM = CHRM5 positive allosteric modulation; P08912; CHO-K1 hM5, Fluo-8 calcium, ACh EC20 PAM; 0% = ACh EC20, 100% = ACh EC100; activation, % at 3 µM; 360,000 tested, 0.3% active; AID 624038;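 active = activation above the run cutoff, the mean activation of all test compounds plus 3 SD, cut at about 18% in these data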
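System – CHO-K1 hM5 cells · Compound – 3 µM, single dose · Incubation – compound preincubation 140 s before EC20 acetylcholine addition · Technique – Fluo-8 calcium fluorescence · Measure – Max/basal fluorescence ratio as % of EC20–EC100 ACh window · Benchmarks – low control EC20 acetylcholine (0%), high control EC100 acetylcholine (100%) · Replication – singlicate, one well per test compound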
M4 ag = agonists of human muscarinic M4 receptor (CHRM4); CHO-K1 hM4/Gqi5, Fluo-8 calcium fluorescence; vehicle 0%, full acetylcholine response 100%; activation, % at 3 µM; 360,000 tested, 0.14% active; P08173; AID 624127;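 active = activation above the run mean over all test wells plus 3 SD, cut at about 32% in these data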;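 also: peak over basal fluorescence ratio per well then scaled between controls; 0% = DMSO wells and 100% = acetylcholine at EC100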
* marks the source's active call; other numbers are inactive results.

SMILES	CHRM4 antagonist	CHRM5 antagonist	CHRM5 agonist	CHRM4 PAM	CHRM5 PAM	M4 ag
N#C/C(=C\c1ccc(Sc2nc3ccccc3[nH]2)o1)c1ccccc1	8	14	2	-10	-13	10
COc1cc(C(=O)NNC(=O)COc2ccc(C)cc2)ccc1OCC(=O)N1CCOCC1	-8	-4	4	23*	0	1
Cc1cc(F)ccc1-c1cc(C(=O)NCc2cccs2)[nH]n1	-11	-8	0	2	1	2
CNc1sc(C(=O)c2cccs2)c(N)c1-c1nc2ccccc2s1	34*	20	2	1	6	2
COc1ccc(-c2cccc(N3CCN(c4ccccn4)CC3)n2)cc1OC	-8	3	1	-8	-9	11
CCCc1cc(=O)n2[nH]c(NCc3c(Cl)cccc3Cl)nc2n1	14	-2	-8	-1	3	0
CC1=C(C(=O)N2CCCCCC2)CC(CC(=O)NCCCN(C)C)C(=O)N1CCCN1CCCC1=O (stereo not given)	7	-3	-1	0	0	0
CCNC(=O)C[C@@H]1CC[C@H]2[C@@H](COC[C@H](O)CN2C(=O)C2CC2)O1	2	3	1	0	0	2
O=C(c1noc2c1CCCC2)N1CCN(c2ccc(F)cc2)CC1	29*	-1	2	3	3	3
CC(c1nccs1)N(C)C(=O)c1ccc(OC2CCN(CCc3ccccc3)CC2)cc1 (stereo not given)	31*	36*	-9	-16	-14	2
Cn1c(=O)c2nc(NCc3ccccc3)cnc2n(C)c1=O	-1	-1	4	1	2	1
O=[N+]([O-])c1ccccc1S(=O)(=O)N1CCN(C2CCN(Cc3ccccc3)CC2)CC1	29*	16	-9	-14	-11	1
CCCNNC(=O)C(O)(c1ccccc1)c1ccccc1	-3	-4	1	3	-4	0
O=C(NC1CCCCC1)C(c1ccc(F)cc1)N(C(=O)c1csnn1)C1CC1 (stereo not given)	-11	-4	0	19*	5	0
Cc1c(N2C(=O)SC(CC(=O)O)C2=O)c(=O)n(-c2ccccc2)n1C (stereo not given)	-2	-2	-3	6	20*	1
CN(C)CCCN(C(=O)c1ccc(C(=O)c2ccccc2)cc1)c1nc2cc3c(cc2s1)OCCO3	-11	28*	-6	2	-5	12
COCCN(CCOC)Cc1cc(=O)oc2cc(C)ccc12	-8	-7	5	-1	8	1
O=C(Nc1ccccc1)Nc1ccc(Br)cc1F	54*	28*	0	-28	-19	7
CN1CCC(=C2c3ccccc3CC(=O)c3sccc32)CC1	72*	98*	0	-17	-19	6
O=S1(=O)CC(N2CCN(CCO)CC2)CN1Cc1ccccc1 (stereo not given)	-5	1	1	-3	-2	1
COc1ccc(N=C2C(=O)N3c4c(cccc42)C(C)=CC3(C)C)cc1	3	-1	29*	12	-6	1
CCOC(=O)c1ccc(N2C(=O)c3cccc4c(C(=O)O)ccc(c34)C2=O)cc1	-5	-1	3	4	2	0
O=C(CCl)N(c1ccc(Cl)cc1)c1c[nH]c2ccccc12	35*	6	8	5	5	8
CCOC(=O)c1ccc(NC(=S)NCC(O)c2ccccc2)cc1 (stereo not given)	14	38*	8	-18	-20	23
O=C1Nc2ccc(Br)cc2C12NNc1ccccc1O2 (stereo not given)	21	31*	22	-6	-13	24
SMILES	CHRM4 antagonist	CHRM5 antagonist	CHRM5 agonist	CHRM4 PAM	CHRM5 PAM	M4 ag
CCN(CC)S(=O)(=O)c1cccc(NC(=O)/C=C/c2ccc([N+](=O)[O-])cc2)c1	2	3	3	-16	-10	10
O=C(NCCN1CCN(Cc2ccccc2)CC1)Nc1cc(Cl)cc(Cl)c1	43*	21	13	-53	-28	45*
CCCc1cc(=O)[nH]c(SCC(=O)NC2(C#N)CCCCC2)n1	-11	1	0	23*	9	0
Cc1cccc(CSC(Nc2ccc(F)cc2)=C(C#N)C#N)c1	18	30*	6	-14	-15	11
Fc1ccc(N2CCN(Cc3cn[nH]c3-c3ccccc3)CC2)cc1	-3	4	7	-7	-3	1
CN(C)CCC(=O)C(Cc1ccccc1)c1ccccc1 (stereo not given)	35*	5	-18	-15	-19	4
CCN(CC)CCNC(=O)c1ccc(NC(=O)c2ccc3c(c2)CCC3)cc1	-16	-1	-10	-4	-2	1
CC(=O)Nc1ccc(Nc2c3c4c(cccc4n(C)c2=O)C(=O)c2ccccc2-3)cc1	5	3	2	-9	-8	8
Cc1ccc(F)c(S(=O)(=O)NC(=O)C2(C)CCN2C(=O)CC(c2ccccc2)c2ccccc2)c1 (stereo not given)	3	5	-1	-2	-2	1
CC(C)(C)c1ccc(C(=O)N2CCC2(C)C(=O)NS(=O)(=O)c2ccccc2Cl)cc1 (stereo not given)	-4	-2	1	8	-1	2
C=C1CC2(OC1=O)c1ccccc1CCc1ccccc12	48*	17	-10	-8	-5	3
Cc1cc(C(C)(C)CC(C)(C)C)ccc1OCCOCC[N+](C)(C)Cc1ccccc1	27*	7	-2	-14	-15	0
N#CC1(NC(=O)COC(=O)C2=COCCO2)CCCCC1	7	11	19	4	1	113*
C[C@H](CO)N1C[C@H](C)[C@@H](CN(C)S(=O)(=O)c2cccs2)Oc2ccc(NC(=O)CCC(F)(F)F)cc2C1=O	29*	3	-7	-6	-1	-1
COc1cc(-c2ccc(N3C(c4ccsc4)=Cc4ccc(F)cc4C3c3c[nH]c4ccc(C#N)cc34)cc2)cc(OC)c1OC (stereo not given)	-2	-1	2	5	-8	1
N#CCCN(Cc1ccccc1)C(=S)Nc1ccccc1	-10	1	-4	21*	8	2
C[C@H]1CN([C@@H](C)CO)C(=O)CCCn2cc(nn2)CO[C@@H]1CN(C)C(=O)Cc1ccccc1	-17	-4	1	5	3	1
CCOC(=O)C(NC(=O)CC)(Nc1cc(C)on1)C(F)(F)F (stereo not given)	-8	-7	-3	34*	6	1
CCCCn1nnnc1C(c1cc2ccccc2o1)N1CCN(c2c(C)cccc2C)CC1 (stereo not given)	-1	2	0	4	-5	0
O=C(Cc1cc(=O)[nH][nH]1)N/N=C/c1c(Cl)cccc1Cl	3	-1	0	-4	0	1
CN(C(=O)COC(=O)C1=COCCO1)C1(C#N)CCCCC1	-2	2	5	13	16	1
